Laboratory results: ChEMBL document CHEMBL4257552, “2-Aminobenzimidazoles as antibiofilm agents against Salmonella enterica serovar Typhimurium” (Medchemcomm, 2018)
pIC50: −log10 of the molar value.

tested on: Salmonella typhimurium; test: Antibiofilm activity against Salmonella typhimurium ATCC 14028 after 24 hrs by crystal violet staining based assay; type: functional, organism-based, Salmonella enterica subsp. enterica serovar Typhimurium; conditions: Salmonella enterica, ATCC 14028, 24 h
In short: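 S. Typhimurium ATCC 14028 overnight TSB culture subcultured to OD600 0.08 in 1:20 TSB:water, compound added at set concentrations, static incubation in PVC 96-well plates 24 h at 30 °C. IC50 from dose-response curves.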

CCCCCc1ccc(C(=O)Nc2ccc3c(c2)nc(N)n3C)cc1 and CCCCCc1ccc(C(=O)Nc2ccc3nc(N)n(C)c3c2)cc1 fall in the same range of pIC50: 4.40 to 4.70 for the first, 4.40 to 4.70 for the second.

CCCCCc1ccc(C(=O)Nc2ccc3c(c2)nc(N)n3C(C)C)cc1 and CCCCCc1ccc(C(=O)Nc2ccc3nc(N)n(C(C)C)c3c2)cc1 fall in the same range of pIC50: 4.40 to 4.70 for the first, 4.40 to 4.70 for the second.

First: CCCCCc1ccc(C(=O)Nc2ccc3c(c2)nc(N)n3CCCC)cc1
Second: CCCCCCn1c(N)nc2cc(NC(=O)c3ccc(CCCCC)cc3)ccc21
The pIC50 of the first is lower: 4.70 to 4.82 for the first, 4.97 for the second.

Compared with CCCCCCCCn1c(N)nc2cc(NC(=O)c3ccc(CCCCC)cc3)ccc21, CCCCCCCCCCn1c(N)nc2cc(NC(=O)c3ccc(CCCCC)cc3)ccc21 is lower in pIC50: 5.18 for the first, 4.40 to 4.70 for the second.

First: CCCCCCCCCCCCn1c(N)nc2cc(NC(=O)c3ccc(CCCCC)cc3)ccc21
Second: CCCCCCn1c(N)nc2ccc(NC(=O)c3ccc(CCCCC)cc3)cc21
The pIC50 of the first is lower: 4.40 to 4.70 for the first, 4.82 to 5.00 for the second.

CCCCCc1ccc(C(=O)Nc2ccc3c(c2)nc(N)n3C2CCCC2)cc1 and CCCCCc1ccc(C(=O)Nc2ccc3c(c2)nc(N)n3C2CCCCC2)cc1 fall in the same range of pIC50: 4.70 to 4.82 for the first, 4.70 to 4.82 for the second.

CCCCCc1ccc(C(=O)Nc2ccc3c(c2)nc(N)n3CCc2c[nH]c3ccccc23)cc1 and CCCCCc1ccc(C(=O)Nc2ccc3c(c2)nc(N)n3CCCc2ccccc2)cc1 cannot be ordered by pIC50: 4.82 to 5.00 for the first, 4.88 for the second.

Compared with CCCCCc1ccc(C(=O)Nc2ccc3c(c2)nc(N)n3CCCCc2ccccc2)cc1, CCCCCCc1ccc(C(=O)Nc2ccc3c(c2)nc(N)n3CCCc2ccccc2)cc1 is lower in pIC50: 5.02 for the first, 4.70 to 4.82 for the second.

Compared with CCCCCc1ccc(C(=O)Nc2ccc3c(c2)nc(N)n3CCc2cnc[nH]2)cc1, CCCCCc1ccc(C(=O)Nc2ccc3c(c2)nc(N)n3CC(C)C)cc1 is higher in pIC50: 4.40 to 4.70 for the first, 4.82 to 5.00 for the second.

Compared with Cl.Nc1nc2cc(NC(=O)c3cc(Cl)cc(Cl)c3)ccc2n1CCCc1ccccc1, Cl.Nc1nc2cc(NC(=O)c3ccc(Cl)c(Cl)c3)ccc2n1CCCc1ccccc1 is higher in pIC50: 4.82 to 5.00 for the first, 5.20 for the second. The second is the more potent here.

Compared with Cl.Nc1nc2cc(NC(=O)Nc3ccc(Cl)c(Cl)c3)ccc2n1CCCc1ccccc1, Nc1nc2cc(C(=O)Nc3ccc(Cl)c(Cl)c3)ccc2n1CCCc1ccccc1 is 0.21 log units lower in pIC50: 5.11 for the first, 4.90 for the second. The first is the more potent here.

First: CCc1ccc(C(=O)Nc2ccc3c(c2)nc(N)n3CCCc2ccccc2)cc1
Second: CCCc1ccc(C(=O)Nc2ccc3c(c2)nc(N)n3CCCc2ccccc2)cc1
The pIC50 of the first is lower: 4.40 to 4.70 for the first, 4.70 to 4.82 for the second. The second is the more potent here.

First: CCCCOc1ccc(C(=O)Nc2ccc3c(c2)nc(N)n3CCCc2ccccc2)cc1
Second: CCCCCOc1ccc(C(=O)Nc2ccc3c(c2)nc(N)n3CCCc2ccccc2)cc1.Cl
The pIC50 of the first is lower: 4.70 to 4.82 for the first, 5.28 for the second. The second is the more potent here.

First: CCCCCCCc1ccc(C(=O)Nc2ccc3c(c2)nc(N)n3CCCc2ccccc2)cc1
Second: CCCCCCCCc1ccc(C(=O)Nc2ccc3c(c2)nc(N)n3CCCc2ccccc2)cc1
The pIC50 of the first is higher: 4.70 to 4.82 for the first, less than 4.30 for the second. The first is the more potent here.

Compared with CCCCCCCC(=O)Nc1ccc2c(c1)nc(N)n2CCCc1ccccc1, CCCCCCCCC(=O)Nc1ccc2c(c1)nc(N)n2CCCc1ccccc1 is higher in pIC50: less than 4.40 for the first, 4.70 to 4.82 for the second. The second is the more potent here.

CCCCCCCCCC(=O)Nc1ccc2c(c1)nc(N)n2CCCc1ccccc1 and CCCCCCCCCCC(=O)Nc1ccc2c(c1)nc(N)n2CCCc1ccccc1 fall in the same range of pIC50: 4.82 to 5.00 for the first, 4.82 to 5.00 for the second.

First: CCCCCc1ccc(C(=O)Nc2ccc3nc(N)n(CC)c3c2)cc1
Second: CCCCCc1ccc(C(=O)Nc2ccc3nc(N)n(CCCC)c3c2)cc1
The pIC50 of the first is lower: 4.40 to 4.70 for the first, 4.82 to 5.00 for the second. The second is the more potent here.

CCCCCCCCCCCC(=O)Nc1ccc2c(c1)nc(N)n2CCCc1ccccc1 and CCCCCCCCCCCCCC(=O)Nc1ccc2c(c1)nc(N)n2CCCc1ccccc1 cannot be ordered by pIC50: less than 4.30 for the first, less than 4.30 for the second.

First: CCCCCCC(=O)Nc1ccc2c(c1)nc(N)n2CCCc1ccccc1
Second: CCCCc1ccc(C(=O)Nc2ccc3c(c2)nc(N)n3CCCc2ccccc2)cc1
The pIC50 of the first is lower: 4.40 to 4.70 for the first, 4.82 to 5.00 for the second. The second is the more potent here.

Nc1nc2cc(NC(=O)c3ccc(Br)c(Br)c3)ccc2n1CCCc1ccccc1 and Nc1nc2cc(NC(=O)c3cc(Br)cc(Br)c3)ccc2n1CCCc1ccccc1 are within 0.2 log units of each other in pIC50: 5.27 for the first, 5.25 for the second.

Compared with CCCOc1ccc(C(=O)Nc2ccc3c(c2)nc(N)n3CCCc2ccccc2)cc1, CCCCCc1ccc(C(=O)Nc2ccc3[nH]c(N)nc3c2)cc1 is lower in pIC50: 4.82 to 5.00 for the first, 4.40 to 4.70 for the second.

tested on: Salmonella typhimurium; test: Inhibition of planktonic growth of Salmonella typhimurium ATCC 14028 after 2 to 24 hrs; type: organism-based; conditions: salmonella enterica subsp. enterica serovar typhimurium
In short: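 Overnight TSB culture diluted into fresh 1:20 TSB (OD600 0.08), 3 mL tubes with compound or untreated control, shaken at 30 °C. Samples at 2, 4, 6, 8 and 24 h serially diluted in 1:20 TSB, plated on nutrient agar, incubated overnight at 37 °C, and colonies counted.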

With Cl.Nc1nc2cc(NC(=O)Nc3ccc(Cl)c(Cl)c3)ccc2n1CCCc1ccccc1 the Activity was “Non-Toxic”.

For CCCCCOc1ccc(C(=O)Nc2ccc3c(c2)nc(N)n3CCCc2ccccc2)cc1.Cl, the “growth inhibition (GI)” value was “Non-Toxic”.

tested on: Galleria mellonella; test: Toxicity in Galleria mellonella at 400 mg/kg; type: organism-based; conditions: in vivo

Cl.Nc1nc2cc(NC(=O)c3cc(Cl)cc(Cl)c3)ccc2n1CCCc1ccccc1 was tested, and the Activity was “Non-Toxic”.
For Cl.Nc1nc2cc(NC(=O)c3ccc(Cl)c(Cl)c3)ccc2n1CCCc1ccccc1, the Activity was “Non-Toxic”.
